Source: ChEMBL document CHEMBL3351600, “Sulfur, selenium and tellurium pseudopeptides: synthesis and biological evaluation” (Bioorg Med Chem, 2014)

Legend:
CAKI-1 = test: Growth inhibition of human CAKI-1 cells after 48 hrs; type: functional; conditions: CAKI-1, 48 h
Method in brief: (§1)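 NCI-60 human tumour cell line panel screen run at the US National Cancer Institute under its standard cytotoxicity protocol. It covers leukaemia, NSCLC, colon, CNS, melanoma, ovarian, renal, prostate and breast lines. An initial single-dose test was followed by five-dose testing with 48 h compound exposure.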

[1] = Growth inhibition of human UACC62 cells after 48 hrs; type: functional; conditions: UACC-62, 48 h
Method in brief: (§2)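 Run by the NCI 58-cell-line screen under its standard cytotoxicity protocol. Compounds were first tested at a single dose, then at five doses. Cells were exposed to compound for 48 h.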

786-0 = test: Growth inhibition of human 786-0 cells after 48 hrs; type: functional; conditions: 786-0, 48 h; method in brief: as §1
[2] = Growth inhibition of human PC3 cells after 48 hrs; type: functional; conditions: PC-3, 48 h; method in brief: as §1
[3] = Growth inhibition of human HCT116 cells after 48 hrs; type: functional; conditions: HCT-116, 48 h; method in brief: as §1
A549 = test: Growth inhibition of human A549/ATCC cells after 48 hrs; type: functional; conditions: A549, 48 h; method in brief: as §1
MCF7 = test: Cytotoxicity against human MCF7 cells assessed as cell viability after 24 hrs incubation by MTT assay; type: functional, cell-based; conditions: MCF7, 24 h
Method in brief: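 Cell lines came from DSMZ; primary human fibroblasts served as non-cancer controls. Cells were grown in medium with 10% FCS, seeded at 50,000 cells/ml, and grown 2 days at 37 °C, 10% CO2. Serial dilutions were then added for 24 h. MTT (final 0.5 mg/ml) was added for 2 h. Formazan was pelleted, PBS-washed, dissolved in isopropanol/0.4% HCl and read at 590 nm. Two parallel experiments were run. IC50 was taken as the concentration giving 50% of untreated-control absorbance.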

[4] = Growth inhibition of human RXF393 cells after 48 hrs; type: functional; conditions: RXF 393, 48 h; method in brief: as §1
MDA-MB-435 = test: Growth inhibition of human MDA-MB-435 cells after 48 hrs; type: functional; conditions: MDA-MB-435, 48 h; method in brief: as §1
[5] = Growth inhibition of human UACC257 cells after 48 hrs; type: functional; conditions: UACC-257, 48 h; method in brief: as §2
ACHN = test: Growth inhibition of human ACHN cells after 48 hrs; type: functional; method in brief: as §1
HL-60(TB) = test: Growth inhibition of human HL-60(TB) cells after 48 hrs; type: functional; conditions: HL-60, 48 h; method in brief: as §1
Saccharomyces cerevisiae = test: Antimicrobial activity against Saccharomyces cerevisiae assessed as inhibition at 20 ug/6 mm disk after 1 to 2 days by agar diffusion assay; type: functional
Method in brief: (§3)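 Standard agar diffusion: 6-mm paper disks loaded with 20 µg of compound were placed on inoculated plates. Inhibition-zone diameter (mm) was read after 1 and 2 days of growth.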

NCI-H322M = test: Growth inhibition of human NCI-H322M cells after 48 hrs; type: functional; method in brief: as §1
[6] = Growth inhibition of human SF539 cells after 48 hrs; type: functional; conditions: SF-539, 48 h; method in brief: as §1
[7] = Growth inhibition of human NCI-ADR-RES cells after 48 hrs; type: functional; method in brief: as §1
[8] = Growth inhibition of human HCT15 cells after 48 hrs; type: functional; conditions: HCT-15, 48 h; method in brief: as §1
K562 = test: Growth inhibition of human K562 cells after 48 hrs; type: functional; conditions: K562, 48 h; method in brief: as §1
[9] = Growth inhibition of human HOP92 cells after 48 hrs; type: functional; conditions: HOP-92, 48 h; method in brief: as §1
[10] = Octanol-water partition coefficient, log P of the compound by HPLC analysis; type: physicochemical
Method in brief: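 Lipophilicity was measured by reversed-phase HPLC on a Nucleosil C18 column with isocratic water/methanol (3:1) at 0.5 ml/min and UV detection at 230 and 245 nm. Dead time was set with thiourea (t0 0.728 min). Retention factor was k = (tR − t0)/t0, and log P came from a calibration against at least six reference compounds.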

Aspergillus niger = test: Antimicrobial activity against Aspergillus niger assessed as inhibition at 20 ug/6 mm disk after 1 to 2 days by agar diffusion assay; type: functional; method in brief: as §3
Micrococcus luteus = test: Antimicrobial activity against Micrococcus luteus assessed as inhibition at 20 ug/6 mm disk after 1 to 2 days by agar diffusion assay; type: functional; method in brief: as §3
[11] = Growth inhibition of human OVCAR4 cells after 48 hrs; type: functional; conditions: OVCAR-4, 48 h; method in brief: as §1
M14 = test: Growth inhibition of human M14 cells after 48 hrs; type: functional; conditions: M14, 48 h; method in brief: as §1
Klebsiella pneumoniae = test: Antimicrobial activity against Klebsiella pneumoniae assessed as inhibition at 20 ug/6 mm disk after 1 to 2 days by agar diffusion assay; type: functional; method in brief: as §3
[12] = Growth inhibition of human UO31 cells after 48 hrs; type: functional; conditions: UO-31, 48 h; method in brief: as §2
SW-620 = test: Growth inhibition of human SW620 cells after 48 hrs; type: functional; conditions: SW-620, 48 h; method in brief: as §2
T47D = test: Growth inhibition of human T47D cells after 48 hrs; type: functional; method in brief: as §2
Mycolicibacterium phlei = test: Antimicrobial activity against Mycobacterium phlei assessed as inhibition at 20 ug/6 mm disk after 1 to 2 days by agar diffusion assay; type: functional; method in brief: as §3
NCI-H522 = test: Growth inhibition of human NCI-H522 cells after 48 hrs; type: functional; conditions: NCI-H522, 48 h; method in brief: as §1
[13] = Growth inhibition of human RPMI8226 cells after 48 hrs; type: functional; conditions: RPMI-8226, 48 h; method in brief: as §1
[14] = read-out: pLC50 (the source's name) (converted)

COc1ccc(N(CC(=O)NCCC[Te]c2ccccc2)C(=O)CCSC2=C(C)C(=O)c3ccccc3C2=O)cc1
GI50 (CAKI-1): 3.09 µM | LC50 (CAKI-1): 21.4 µM | TGI (CAKI-1; read-out: pTGI (converted)): 6.17 µM | GI50 [1]: 1.91 µM | CC50 [1, 14]: 19.1 µM | TGI ([1]; read-out: pTGI (converted)): 4.9 µM | GI50 (786-0): 2.09 µM | LC50 (786-0): 8.91 µM | TGI (786-0; read-out: pTGI (converted)): 4.37 µM | LC50 [2]: 14.8 µM | GI50 [3]: 0.339 µM | CC50 [3, 14]: 5.5 µM | TGI ([3]; read-out: pTGI (converted)): 1.29 µM | GI50 (A549): 0.257 µM | CC50 (A549; [14]): 3.47 µM | TGI (A549; read-out: pTGI (converted)): 0.724 µM | IC50 (MCF7): 7 µM | GI50 [4]: 1.86 µM | LC50 [4]: 7.94 µM | TGI ([4]; read-out: pTGI (converted)): 3.8 µM | GI50 (MDA-MB-435): 2.45 µM | CC50 (MDA-MB-435; [14]): 26.9 µM | TGI (MDA-MB-435; read-out: pTGI (converted)): 6.31 µM | GI50 [5]: 2.04 µM | CC50 [5, 14]: 16.6 µM | TGI ([5]; read-out: pTGI (converted)): 5.01 µM | GI50 (ACHN): 1.35 µM | LC50 (ACHN): 6.76 µM | TGI (ACHN; read-out: pTGI (converted)): 3.02 µM | GI50 (HL-60(TB)): 2.88 µM | CC50 (HL-60(TB); [14]): > 100 µM | TGI (HL-60(TB); read-out: pTGI (converted)): 6.76 µM | diameter of the inhibition zone (DIZ) (Saccharomyces cerevisiae): 0 mm | GI50 (NCI-H322M): 2.09 µM | CC50 (NCI-H322M; [14]): 60.3 µM | TGI (NCI-H322M; read-out: pTGI (converted)): 6.03 µM | GI50 [6]: 2.14 µM | CC50 [6, 14]: 7.08 µM | TGI ([6]; read-out: pTGI (converted)): 3.89 µM | GI50 [7]: 0.955 µM | LC50 [7]: 41.7 µM | TGI ([7]; read-out: pTGI (converted)): 5.01 µM | GI50 [8]: 0.447 µM | CC50 [8, 14]: 24.5 µM | TGI ([8]; read-out: pTGI (converted)): 2.34 µM | GI50 (K562): 1.95 µM | CC50 (K562; [14]): > 100 µM | TGI (K562; read-out: pTGI (converted)): 5.13 µM | GI50 [9]: 1.45 µM | CC50 [9, 14]: 13.2 µM | TGI ([9]; read-out: pTGI (converted)): 3.98 µM | logP [10]: 1.97 | diameter of the inhibition zone (DIZ) (Aspergillus niger): 0 mm | diameter of the inhibition zone (DIZ) (Micrococcus luteus): 8 mm | GI50 [11]: 2.63 µM | LC50 [11]: 31.6 µM | TGI ([11]; read-out: pTGI (converted)): 10.2 µM | GI50 (M14): 0.759 µM | CC50 (M14; [14]): 5.25 µM | TGI (M14; read-out: pTGI (converted)): 2.14 µM | diameter of the inhibition zone (DIZ) (Klebsiella pneumoniae): 12 mm | GI50 [12]: 1.66 µM | LC50 [12]: 8.71 µM | TGI ([12]; read-out: pTGI (converted)): 2.19 µM | GI50 (SW-620): 1.95 µM | CC50 (SW-620; [14]): 45.7 µM | TGI (SW-620; read-out: pTGI (converted)): 5.62 µM | GI50 (T47D): 1.55 µM | TGI (T47D; read-out: pTGI (converted)): 3.55 µM | diameter of the inhibition zone (DIZ) (Mycolicibacterium phlei): 15 mm | GI50 (NCI-H522): 1.07 µM | CC50 (NCI-H522; [14]): > 100 µM | TGI (NCI-H522; read-out: pTGI (converted)): 3.39 µM | GI50 [13]: 0.55 µM | CC50 [13, 14]: > 100 µM | TGI ([13]; read-out: pTGI (converted)): 3.09 µM
